Laboratory results published in ChEMBL document CHEMBL2440062, “New nucleotide-competitive non-nucleoside inhibitors of terminal deoxynucleotidyl transferase: discovery, characterization, and crystal structure in complex with the target” (J Med Chem, 2013).

Tests used:
[1] = target: DNA polymerase beta (Homo sapiens, UniProt P06746); experiment: Inhibition of human recombinant DNA polymerase beta
[2] = target: T1, DNA polymerase lambda (Homo sapiens) (UniProt Q9UGP5); experiment: Inhibition of human recombinant full length DNA polymerase lambda TdT-like activity using [3H]dNTP as substrate after 10 mins by scintillation counting analysis
T1 sequence (whole entry): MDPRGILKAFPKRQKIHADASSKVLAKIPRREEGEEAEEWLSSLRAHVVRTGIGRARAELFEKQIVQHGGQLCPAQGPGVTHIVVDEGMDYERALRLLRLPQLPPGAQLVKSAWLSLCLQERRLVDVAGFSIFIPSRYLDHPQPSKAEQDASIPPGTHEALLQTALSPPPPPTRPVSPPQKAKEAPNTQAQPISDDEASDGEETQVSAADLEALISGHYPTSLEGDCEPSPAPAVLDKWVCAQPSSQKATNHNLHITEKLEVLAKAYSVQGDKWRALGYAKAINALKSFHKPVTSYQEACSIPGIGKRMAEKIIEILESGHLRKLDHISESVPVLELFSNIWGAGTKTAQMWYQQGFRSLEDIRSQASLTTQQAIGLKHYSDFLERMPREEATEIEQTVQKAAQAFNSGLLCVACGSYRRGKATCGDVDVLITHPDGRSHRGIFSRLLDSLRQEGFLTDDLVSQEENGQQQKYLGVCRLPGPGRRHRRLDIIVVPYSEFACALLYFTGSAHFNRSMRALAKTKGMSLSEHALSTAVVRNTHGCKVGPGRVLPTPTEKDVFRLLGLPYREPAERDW
In short: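 Full-length recombinant human pol λ (>90% pure) was tested for template-independent activity. Acid-insoluble radioactivity was counted, and ID50 came from dose–response fitting.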

[3] = target: T1, DNA polymerase lambda (Homo sapiens); experiment: Inhibition of human recombinant full length DNA polymerase lambda using [3H]dTTP as substrate and 10 poly(dA)/oligo(dT) as template-primer after 15 mins by scintillation counting analysis
In short: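 Recombinant full-length human pol λ at 50 nM was assayed with 0.2 μM poly(dA)/oligo(dT)10:1 (3′-OH ends) and 5 μM [3H]dTTP (5 Ci/mmol). Incubation was 15 min at 37 °C. TCA precipitates were scintillation counted.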

[4] = target: DNA nucleotidylexotransferase (Homo sapiens, UniProt P04053); experiment: Inhibition of human recombinant TdT using [3H]dNTP as substrate after 10 mins by scintillation counting analysis
DNA nucleotidylexotransferase, sequence (P04053 whole entry): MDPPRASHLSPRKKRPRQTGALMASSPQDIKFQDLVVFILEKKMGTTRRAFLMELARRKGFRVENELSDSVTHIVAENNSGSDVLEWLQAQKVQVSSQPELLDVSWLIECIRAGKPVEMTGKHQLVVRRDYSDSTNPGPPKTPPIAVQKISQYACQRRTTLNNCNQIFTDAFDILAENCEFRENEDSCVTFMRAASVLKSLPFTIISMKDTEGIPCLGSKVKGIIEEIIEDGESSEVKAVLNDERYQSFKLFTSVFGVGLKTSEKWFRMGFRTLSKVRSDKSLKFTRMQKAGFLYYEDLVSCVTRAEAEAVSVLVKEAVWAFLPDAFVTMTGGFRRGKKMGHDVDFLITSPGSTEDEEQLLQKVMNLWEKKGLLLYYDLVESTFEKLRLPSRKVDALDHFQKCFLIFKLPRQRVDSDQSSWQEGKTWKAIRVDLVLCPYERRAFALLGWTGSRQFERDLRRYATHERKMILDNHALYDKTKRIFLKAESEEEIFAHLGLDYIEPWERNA
In short: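 TdT was from Trevigen. TCA-precipitated radioactivity was counted. ID50 came from dose–response fitting. For kinetics, DNA or dNTP was varied at increasing inhibitor, and Ki was obtained via Cheng–Prusoff for a competitive model.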

[5] = tested on: HeLa; experiment: Cytotoxicity against TdT-deficient human HeLa cells assessed as growth inhibition after 24 to 48 hrs by MTT assay; assay type: cell-based
In short: (§1)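 MOLT-4 cells were grown in RPMI-1640 and HeLa cells in DMEM, with 10% FCS at 37 °C. Cells were seeded at 10^5 per well, given 24 h to attach, then exposed to compounds (0.1–100 range) for 24 or 48 h. MTT at 1 mg/mL was added for 2 h at 37 °C, formazan was dissolved in DMSO, and absorbance read at 550 nm versus 0.5% DMSO vehicle. IC50 was obtained by regression, in triplicate.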

[6] = tested on: MOLT-4; experiment: Cytotoxicity against human MOLT4 cells overexpressing TdT assessed as growth inhibition after 24 to 48 hrs by MTT assay; assay type: functional, cell-based; in short: as §1

CCOC(=O)C(=O)CC(=O)/C=C/c1cc(C(=O)c2ccccc2)cn1Cc1ccc(C#N)cc1
IC50 [1]: > 40 µM
ID50 [2]: > 40 µM
ID50 [3]: > 40 µM
ID50 [4]: > 40 µM

C/C=C/n1cc(/C=C/C(=O)CC(=O)C(=O)OCC)c2ccccc21
IC50 [1]: > 40 µM
ID50 [2]: > 40 µM
ID50 [3]: > 40 µM
ID50 [4]: > 40 µM

CCOC(=O)C(=O)CC(=O)/C=C/c1cn(Cc2ccc(OC)cc2)c2ccccc12
IC50 [1]: > 40 µM
ID50 [2]: > 40 µM
ID50 [3]: > 40 µM
ID50 [4]: > 40 µM

C=C(C)Cn1cc(/C=C/C(=O)CC(=O)C(=O)OCC)c2ccccc21
IC50 [1]: > 40 µM
ID50 [2]: > 40 µM
ID50 [3]: > 40 µM
ID50 [4]: > 40 µM

CCCn1cc(/C=C/C(=O)CC(=O)C(=O)O)c2ccccc21
IC50 [5]: > 40 µM
IC50 [6]: 50 µM
IC50 [1]: > 40 µM
ID50 [2]: > 40 µM
ID50 [3]: > 40 µM
ID50 [4]: 3.1 µM

O=C(/C=C/c1cc(C(=O)c2ccccc2)cn1Cc1ccccc1)CC(=O)C(=O)O
IC50 [5]: > 40 µM
IC50 [6]: > 40 µM
IC50 [1]: > 40 µM
ID50 [2]: 20 µM
ID50 [3]: > 40 µM
ID50 [4]: 16 µM

O=C(/C=C/c1cn(-c2ccccc2)c2ccccc12)CC(=O)C(=O)O
IC50 [5]: > 40 µM
IC50 [6]: > 40 µM
IC50 [1]: > 40 µM
ID50 [2]: 2 µM
ID50 [3]: > 50 µM
ID50 [4]: 47 µM

CCOC(=O)C(=O)CC(=O)/C=C/c1cc(C(=O)c2cccc(F)c2)c[nH]1
IC50 [5]: > 40 µM
IC50 [6]: 30 µM
IC50 [1]: > 40 µM
ID50 [2]: 44 µM
ID50 [3]: > 40 µM
ID50 [4]: 6 µM

CCOC(=O)C(=O)CC(=O)/C=C/c1cn(Cc2ccc(F)cc2)c2ccccc12
IC50 [1]: > 40 µM
ID50 [2]: > 40 µM
ID50 [3]: > 40 µM
ID50 [4]: > 40 µM

CCOC(=O)C(=O)CC(=O)/C=C/c1cn(-c2ccc(O)cc2)c2ccccc12
IC50 [1]: > 40 µM
ID50 [2]: > 40 µM
ID50 [3]: > 40 µM
ID50 [4]: > 40 µM

CCOC(=O)C(=O)CC(=O)/C=C/c1cn(Cc2ccc(C#N)cc2)c2ccccc12
IC50 [1]: > 40 µM
ID50 [2]: > 40 µM
ID50 [3]: > 40 µM
ID50 [4]: > 40 µM

O=C(/C=C/c1cn(Cc2ccc(Cl)cc2)c2ccccc12)CC(=O)C(=O)O
IC50 [5]: > 40 µM
IC50 [6]: 19 µM
IC50 [1]: > 40 µM
ID50 [2]: > 40 µM
ID50 [3]: > 40 µM
ID50 [4]: 10 µM

O=C(/C=C/c1cn(-c2ccc(O)cc2)c2ccccc12)CC(=O)C(=O)O
IC50 [5]: > 40 µM
IC50 [6]: > 40 µM
IC50 [1]: > 40 µM
ID50 [2]: > 40 µM
ID50 [3]: > 40 µM
ID50 [4]: 5.2 µM

CCCCn1cc(/C=C/C(=O)CC(=O)C(=O)OCC)c2ccccc21
IC50 [1]: > 40 µM
ID50 [2]: > 40 µM
ID50 [3]: > 40 µM
ID50 [4]: > 40 µM

C/C=C/n1cc(/C=C/C(=O)CC(=O)C(=O)O)c2ccccc21
IC50 [5]: > 40 µM
IC50 [6]: > 40 µM
IC50 [1]: > 40 µM
ID50 [2]: 10 µM
ID50 [3]: > 40 µM
ID50 [4]: 33 µM

CCOC(=O)C(=O)CC(=O)/C=C/c1cc(C(=O)c2ccc(F)cc2)c[nH]1
IC50 [5]: > 40 µM
IC50 [6]: 6.3 µM
IC50 [1]: > 40 µM
ID50 [2]: > 40 µM
ID50 [3]: 11 µM
ID50 [4]: 4.1 µM

N#Cc1ccc(C(=O)c2c[nH]c(/C=C/C(=O)CC(=O)C(=O)O)c2)cc1
IC50 [5]: > 40 µM
IC50 [6]: > 40 µM
IC50 [1]: > 40 µM
ID50 [2]: 40 µM
ID50 [3]: > 40 µM
ID50 [4]: 1.1 µM

O=C(/C=C/c1cn(-c2ccc(Cl)cc2)c2ccccc12)CC(=O)C(=O)O
IC50 [5]: > 40 µM
IC50 [6]: 27 µM
IC50 [1]: > 40 µM
ID50 [2]: > 40 µM
ID50 [3]: 9 µM
ID50 [4]: 31 µM

CCOC(=O)C(=O)CC(=O)/C=C/c1cn(Cc2ccc(Cl)cc2)c2ccccc12
IC50 [1]: > 40 µM
ID50 [2]: > 40 µM
ID50 [3]: > 40 µM
ID50 [4]: 40 µM

O=C(/C=C/c1cc(C(=O)c2ccc(F)cc2)c[nH]1)CC(=O)C(=O)O
IC50 [5]: > 40 µM
IC50 [6]: > 40 µM
IC50 [1]: > 40 µM
ID50 [2]: 40 µM
ID50 [3]: > 40 µM
ID50 [4]: 0.58 µM
